Compound activity from PubChem.
V-ATPase pH: alters yeast V-ATPase proton transport; response, % at 10 µM; S. cerevisiae, pHLuorin cytosolic pH fluorescence; 350,000 tested, 0.37% active; AID 504577; in the data active means response mostly above about 7.3%, no sharp cut-off; inactive means mostly below about 5.4%; further: actives read high
CaV13 FRET inh: Disruptors of the CACNA1D IQ motif to Ca2+-dependent inactivation inhibitor domain association, primary screening, Förster resonance energy transfer in intact living … | HEK cells, CFP/YFP FRET ICDI-IQ, plate reader, 10 min; percent FRET-ratio fall versus neutral wells | inhibition, % at 12.3 µM | 340,000 tested, 0.098% active;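 active means mean replicate inhibition of at least 30% and at least 1% of replicates passing that level; inconclusive means only one of the two criteria is met; inactive means neither criterion is met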
Vif inh: HIV Vif inhibition. AID 602346. HEK293T cells, Vif self-association by quenched fluorescence, imaging, 24 h. inhibition, % at 7.49 µM. 340,000 tested, 0.35% active; in the data active means inhibition above about 50%, passing the limit was not always enough; inconclusive means no clear call, values can overlap the other calls; inactive means below about 31%
SR-BI DiI inh: inhibitors of mouse SR-BI mediated HDL lipid uptake; Q61009; 320,000 tested, 0.96% active; inhibition, % at 12.5 µM; ldlA[mSR-BI] CHO cells, DiI-HDL uptake fluorescence, 3 h;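 active means mean replicate inhibition of at least 70% and a set share of replicates each scoring 70 or more; inconclusive means meets just one of the two criteria; inactive means fails both criteria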
Target sequence (Q61009 whole entry, looked up): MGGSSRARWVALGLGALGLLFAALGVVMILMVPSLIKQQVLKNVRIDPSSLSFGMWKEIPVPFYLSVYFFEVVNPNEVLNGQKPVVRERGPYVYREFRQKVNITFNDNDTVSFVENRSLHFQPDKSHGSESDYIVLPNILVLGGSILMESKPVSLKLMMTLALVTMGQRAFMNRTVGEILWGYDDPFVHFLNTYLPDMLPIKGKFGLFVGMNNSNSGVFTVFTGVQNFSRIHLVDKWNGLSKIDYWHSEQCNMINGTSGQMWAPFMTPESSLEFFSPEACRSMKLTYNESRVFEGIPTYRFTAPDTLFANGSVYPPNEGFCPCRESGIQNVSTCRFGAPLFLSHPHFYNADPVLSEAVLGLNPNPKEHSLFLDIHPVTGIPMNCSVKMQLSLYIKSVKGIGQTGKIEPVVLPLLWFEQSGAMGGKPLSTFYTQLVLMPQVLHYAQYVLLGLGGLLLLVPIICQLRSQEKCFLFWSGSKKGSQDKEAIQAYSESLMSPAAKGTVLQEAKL
SR-BI DiI-HDL act: enhances SR-BI lipid uptake from DiI-HDL; activation, % at 12.5 µM; 320,000 tested, 0.096% active; CHO ldlA[mSR-BI] cells, DiI-HDL uptake fluorescence, 3 h; 100 = double the neutral-control signal;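 active means mean replicate activation of at least 60% and every replicate at or above 60%; inconclusive means mean or all-replicate condition met, but not both; inactive means mean below 60% and not all replicates reaching 60%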
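Material: SR-BI-overexpressing, LDLR-lacking CHO cells | Dosing: Single compound concentration, delivered by pin transfer | Probe or stimulus: Labelled HDL, 10 µg/mL | Signal: Bottom-read cell fluorescence after medium removal, ex 550/em 595 nm | Schedule: 3 h, 37 °C | Evaluation: HDL uptake via cellular fluorescence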
NTR1 ag: activates human neurotensin receptor 1; 330,000 tested, 0.17% active; activation, % at 20 µM; NTR1-U2OS beta-arrestin-GFP spot imaging, agonist mode; P30989;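 active means activation at or above 40% of the spot to cytoplasm intensity ratio, with at least 20 cells analyzed; inconclusive means wells under 20 cells, flagged as cytotoxic or low count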
Of the large screens only hits and unclear results are named; the others gave an inactive call. Compounds with a hit are over-represented: about 1.7% of the library has one in this group of screens.

Nc1ccc(C(=O)Nc2nc3ccccc3s2)cc1	none
CCc1nc(SCc2ccc(OCC(C)C)cc2)n[nH]1	none
CC(=O)c1cccc(NC(=O)/C=C/c2ccc(S(=O)(=O)N3CCOCC3)cc2)c1	SR-BI DiI inh 72 (no result: Vif inh)
COc1ccc(-c2cc(C3CC3)nc(SCC(=O)c3cccs3)c2C#N)cc1	none
Cc1cccc(N2CN(Cc3cccnc3)CNC2=S)c1	V-ATPase pH 16
O=C(N/N=C/c1sc2ccccc2c1O)c1cccc2ccccc12	SR-BI DiI inh 106 (no result: Vif inh, NTR1 ag)
O=C(/C=C/c1ccc(OC(F)F)cc1)Nc1cccc(S(=O)(=O)N2CCOCC2)c1	SR-BI DiI inh 80 (no result: CaV13 FRET inh)
COc1cc(/C=N/Nc2ccccc2[N+](=O)[O-])cc(OC)c1O	SR-BI DiI inh 79
CCOC(=O)c1c(C)[nH]c(C(=O)CSc2ccccc2)c1C	V-ATPase pH 14.4 (no result: CaV13 FRET inh)
CCN(CC)S(=O)(=O)c1cc(NC(=O)c2cc(-c3ccccn3)nc3ccccc23)ccc1C	none
COc1ccc2c(c1)cc1c(=O)n(CC(=O)NCCCN3CCOCC3)nc(C)n12	none
Cc1ccccc1C(=O)N1CCN(c2ccc(NC(=O)c3cccnc3Cl)cc2)CC1	SR-BI DiI inh 76.4
COc1cc(NC(=S)NCCc2c[nH]c3ccccc23)c(OC)cc1Cl	SR-BI DiI inh 73.3
Cc1ccc(-n2[nH]c(C)c(/C=N/NC(=O)c3ccc(O)cc3O)c2=O)cc1	SR-BI DiI inh 137.0 (no result: CaV13 FRET inh)
CCn1c(SCC(=O)Nc2ccc(NC(=O)c3ccco3)c(OC)c2)nc2ccccc2c1=O	none (no result: V-ATPase pH)
C[C@@H]1OC(C2CCCCC2)N(C)[C@H]2C[C@H]3c4[nH]c5c(-c6ccccc6)cccc5c4CCN3C(=O)[C@@H]12 (stereo not given in full)	none (no result: V-ATPase pH, Vif inh, SR-BI DiI inh, SR-BI DiI-HDL act, NTR1 ag)
CC(C)CC(=O)NCC(C)NC(=O)CC(C)C (stereo not given)	SR-BI DiI-HDL act 73
CC1=CC(=O)C(C(C)C)=C/C1=N/OS(=O)(=O)c1ccccc1	SR-BI DiI inh 79.7
CC(C)Cc1cc(C(=O)Nc2ccccc2)c2ccccc2n1	SR-BI DiI inh 70.2
COc1ccc(-c2[nH]c(-c3ccccc3)nc2SCC(=O)Nc2nccs2)cc1	none
COc1ccc(-c2[nH]c(-c3ccc(Cl)cc3)nc2SCC(=O)Nc2nccs2)cc1	SR-BI DiI inh 83 (no result: Vif inh)
CC(C)(C)n1nc2c(c1NC(=O)C1CC(=O)N(c3ccc(Cl)cc3)C1)CS(=O)(=O)C2 (stereo not given)	none
O=[N+]([O-])c1ccc(NC(=S)N2CCN(c3ccccc3)CC2)cc1	SR-BI DiI-HDL act 75.2
O=C(N/N=C1\CCCc2c1[nH]c1ccc([N+](=O)[O-])cc21)c1ccncc1	none (no result: V-ATPase pH, CaV13 FRET inh, Vif inh, SR-BI DiI inh, SR-BI DiI-HDL act)
O=C(N[C@H](C(=O)N1CCC[C@H]1C(=O)NCCc1ccccc1Cl)c1ccccc1)C1CCCC1	none (no result: V-ATPase pH, Vif inh, SR-BI DiI inh, SR-BI DiI-HDL act, NTR1 ag)
CCn1c2ccccc2c(=O)c2ccccc21	CaV13 FRET inh active
NS(=O)(=O)c1ccc(NC(=O)COC(=O)Cn2cnc3ccccc3c2=O)cc1	none
C(=N\Nc1nc2ccccc2[nH]1)/c1ccc2c(c1)OCO2	none (no result: NTR1 ag)
COCCn1c(SCC(=O)Nc2ccc(NC(=O)c3ccco3)c(OC)c2)nc2ccccc2c1=O	SR-BI DiI inh 73.6
COc1cc(OC)nc(NC(=O)NS(=O)(=O)c2ccccc2Cl)n1	none (no result: SR-BI DiI inh, SR-BI DiI-HDL act)
Cc1cccc(OCCCn2ccnc2)c1	none
COc1ccc(CCNC(=O)CCC(=O)n2ncc3ccc(Cl)cc32)cc1OC	none
COCCOC(=O)c1c(C)n(C)c2ccc(OC(=O)N3CCOCC3)cc12	none (no result: CaV13 FRET inh)
O=C(CSC1=NNC(c2ccccn2)S1)Nc1cccc(Cl)c1 (stereo not given)	SR-BI DiI inh 78 (no result: Vif inh)
COc1cc(NC(=O)c2ccc(Cl)cc2)c(OC)cc1Cl	SR-BI DiI inh 73.8
CCN(CC)C(=O)c1cn(C)c(=O)c2cc(OC)c(OC)cc12	none
N#CCc1cc2ccc3cccc4ccc(c1)c2c34	none
COc1ccc(C(=O)N/N=C/c2sc3ccccc3c2O)cc1	SR-BI DiI inh 120 (no result: CaV13 FRET inh, Vif inh, NTR1 ag)
COc1ccc(C2C3=C(CC(C)(C)CC3=O)N(C)C3=C2C(=O)CC(C)(C)C3)cc1OC	none
Cc1nc(N2CCCCC2)sc1C(=O)c1ccc(SCCO)c([N+](=O)[O-])c1	SR-BI DiI inh 77.5
Cc1cccnc1NC(=O)c1ccc(Cl)c(S(=O)(=O)N2CCCCC2)c1	none
O=C(Nc1ccc(SC(F)F)cc1)c1ccc2c(=O)n3c(nc2c1)CCC3	none
Cc1ccc(C(F)(F)F)cc1NC(N)=S	SR-BI DiI inh 77.4
COc1ccc(NC(=S)N2CCN(C/C=C/c3ccccc3)CC2)cc1OC	Vif inh 65 (no result: CaV13 FRET inh)
CCN1C[C@@H]2[C@@H]3C(=O)N(C)C(=O)[C@@H]3[C@](C)(C1=O)N2C(=O)c1ccc(C(C)(C)C)cc1	none (no result: NTR1 ag)
Cc1cc(C(=O)NCC(=O)O)c(C)o1	Vif inh 115
COc1cc(NC(=O)c2ccc(Br)o2)ccc1NC(=O)C(C)C	SR-BI DiI inh 71.0
COCCN1C=C(C(=O)OC)C(c2ccc(Cl)cc2)C(C(=O)OC)=C1	CaV13 FRET inh active
CSCCC(C(=O)Nc1c(C)cccc1C)N1CCN(c2ccc(F)cc2)CC1 (stereo not given)	none (no result: V-ATPase pH, Vif inh, SR-BI DiI inh, SR-BI DiI-HDL act, NTR1 ag)
CCOc1ccc(OCC(=O)Nc2cc3c(cc2C(=O)O)OCCCO3)cc1	none
CCOc1ccccc1-c1nc(-c2ccc(NC(=O)Cc3ccc(OC)cc3)cc2)no1	SR-BI DiI inh 98.9
COc1cc(/C=N/NC(=S)NC2CC3CC2C2C=CCC32)ccc1O (stereo not given)	SR-BI DiI inh 72.6
O=C(NCCNC(=O)c1ccccc1Br)c1cccnc1	none (no result: CaV13 FRET inh)
O=C1CCCc2c1cc(C(=O)NCCCN1CCOCC1)c(=O)n2-c1ccc(Cl)cc1	none
CCOC(=O)c1c(NC(=O)C2=C(C)NC(=S)NC2c2ccc(F)cc2F)sc(C)c1C (stereo not given)	none
O=C(Nc1ccc(Cl)cc1)Nc1ccc(N2CCCC2)c(S(=O)(=O)Nc2ccccc2Cl)c1	SR-BI DiI inh 101.8
C[C@@H](NC(=O)c1nc[nH]c1C(=O)NCc1ccccc1)c1ccccc1	none
CC1CC[C@@]2(OC1)O[C@H]1CC3[C@@H]4C[C@@H](O)[C@@]5(O)C[C@@H](O)[C@H](O)C[C@]5(C)[C@H]4CC[C@]3(C)[C@H]1[C@@H]2C (stereo not given in full)	SR-BI DiI-HDL act 69
CC(=O)Nc1c2c(nn1-c1ccccc1C)CS(=O)(=O)C2	none (no result: Vif inh)
Cc1cc(=O)oc2ccc(OCC(=O)N3CCc4ccccc43)cc12	SR-BI DiI inh 78 (no result: CaV13 FRET inh, Vif inh)
